Measurements: article PMC8263925 (The Journal of General Physiology, 2021)

Assays:
[1] = target: T1, Hv1 WT (Homo sapiens, UniProt Q96D96); format: cell-based; conditions: for inhibition kinetics: fast and slow components: RDT = 0.2
T1 sequence (Q96D96 1-273): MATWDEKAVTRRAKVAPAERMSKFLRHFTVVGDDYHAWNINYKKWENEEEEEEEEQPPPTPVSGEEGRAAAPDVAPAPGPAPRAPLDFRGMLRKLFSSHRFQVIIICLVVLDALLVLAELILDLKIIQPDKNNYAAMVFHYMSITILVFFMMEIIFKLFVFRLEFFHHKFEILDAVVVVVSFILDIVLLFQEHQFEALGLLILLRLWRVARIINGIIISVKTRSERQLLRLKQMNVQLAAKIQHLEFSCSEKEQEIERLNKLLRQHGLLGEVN
How it was run: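 WT channel in inside-out oocyte patches, symmetric pH 6.0, 22 ± 1°C. Holding −40 mV, depolarization to +120 mV; relative depolarization time td/(tr + td) of 0.1, 0.2, 0.3 or 0.5. 50 µM perfused into bath, then washed out. End-pulse current normalized. Decay fitted double-exponentially (τfast, τslow, weights, c∞); recovery fitted single-exponentially. n = 7, 7, 5, 8 per RDT; SEM.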

[2] = target: T1, Hv1 WT; conditions: 200 µM; ref Hong et al. (2013); cited from earlier work
[3] = target: T1, Hv1 WT; assay: Inside-out patch, pulsed application of inhibitor to the closed channel; format: cell-based; conditions: 100 µM pulses, membrane held at 0 mV or −80 mV
How it was run: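 WT channel, inside-out oocyte patches, pH 6.0. Test compound (100 µM) applied in 3 s pulses while the membrane was held closed at −40 mV, or at 0 mV or −80 mV. Current read after each pulse with a step to +120 mV. Control pulses of a reference Hv1 inhibitor given first to confirm complete washout between depolarizations.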

[4] = system: Hv1; conditions: full set of concentration points; ref Zhao et al., 2021; cited from earlier work

N=C(N)Nc1nc2ccccc2[nH]1 [2GBI, 2-guanidinobenzimidazole, reference compound]
return of current to original level upon washout ([1]; after 50 μM, washout): a few seconds | inhibition at 50 µM ([1]; read-out: stable inhibited current level (of the original current)): ~50% | G-V shift [2]: lack of G-V shift | inhibition when transiently perfused on closed channel [3]: failed to produce any inhibition

Nc1nc2ccccc2[nH]1 [ABI, 2-aminobenzimidazole, reference compound]
extent and kinetics of proton current inhibition compared with 2GBI ([1]; 50 μM, same conditions as 2GBI): inhibited the proton current to a smaller extent but with similar kinetics

Cc1[nH]c(N)nc1/C=C/C(=O)c1cc(F)cc(F)c1 [HIFEN, (2E)-3-(2-amino-5-methyl-1H-imidazol-4-yl)-1-(3,5-difluorophenyl)prop-2-en-1-one]
inhibition kinetics: fast and slow components ([1]; 50 μM): with fast and slow components | Hill coefficient [4]: 1.50 ± 0.11

Cc1[nH]c(N)nc1CCC(=O)c1ccccc1 [HIFNF, 3-(2-amino-5-methyl-1H-imidazol-4-yl)-1-phenyl-propan-1-one]
inhibition kinetics: fast and slow components ([1]; 50 μM): with fast and slow components

Cc1[nH]c(N)nc1CNC(=O)c1cc(F)cc(F)c1 [HIFNH, N-[(2-amino-5-methyl-1H-imidazol-4-yl)methyl]-3,5-difluorobenzamide]
inhibition kinetics: fast and slow components ([1]; 50 μM): with fast and slow components

Cc1[nH]c(N)nc1CCC(O)c1cc(F)cc(F)c1 (stereo not shown) [HIFOH, 3-(2-amino-5-methyl-1H-imidazol-4-yl)-1-(3,5-difluorophenyl)propan-1-ol]
inhibition kinetics: fast and slow components ([1]; 50 μM): did not have a significant slow component
